Screening results as filed in PubChem.
MPTP block – inhibitors of mitochondrial permeability transition pore; isolated mouse mitochondria, Ca2+ swelling absorbance, 30 min; 360,000 tested, 1.4% active; AID 602449; inhibition, % at 10 µM;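 active means inhibition of 50% or more, scaled per plate between neutral and stimulator controls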;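 further: 0% = DMSO wells given calcium and 100% = 1 mM EGTA wells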
MC4R ag barr – agonists of human melanocortin 4 receptor (MC4R) beta-arrestin; U2OS MC4R beta-arrestin complementation, luminescence; percent of melanotan II response, DMSO zero; activation, % at 8.9 µM; 360,000 tested, 0.98% active; AID 540308;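 active means activation above a per-plate cutoff, the mean activation of sample wells on that plate plus 3 SD, cut at about 8% in these data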
Target sequence (P32245 whole entry, looked up): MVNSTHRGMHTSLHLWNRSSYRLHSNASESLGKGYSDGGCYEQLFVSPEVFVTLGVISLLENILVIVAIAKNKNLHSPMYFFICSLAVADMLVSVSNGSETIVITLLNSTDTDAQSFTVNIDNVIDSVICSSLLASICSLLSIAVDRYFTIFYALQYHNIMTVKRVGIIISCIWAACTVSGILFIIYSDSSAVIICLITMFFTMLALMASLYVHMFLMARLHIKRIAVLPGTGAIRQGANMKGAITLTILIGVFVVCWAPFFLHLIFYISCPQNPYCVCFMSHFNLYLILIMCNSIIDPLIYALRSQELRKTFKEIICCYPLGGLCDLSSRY
ATG4B inhibitor – inhibitors of human ATG4B cysteine protease. inhibition, % at 8.33 µM. ATG4B cleavage of LC3-PLA2, NBD-HPC fluorescence, 1 h. 340,000 tested, 0.51% active. Q9Y4P1. AID 504462; in the data active means inhibition above about 40%
SMARCA2 act – activators of SMARCA2 function; MG213 cells, MMTV-luciferase reporter, dexamethasone, overnight; AID 652017; 370,000 tested, 1% active; activation, % at 9.1 µM; in the data active means activation above about 7.8%;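 further: 0% = vehicle wells and 100% = reference activator wells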
MC4R antagonist – human MC4R antagonism in cAMP assay; MC4R-expressing cells, MTII-stimulated cAMP, LANCE TR-FRET; P32245; inhibition, % at 6.5 µM; 360,000 tested, 0.48% active; AID 540295;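 active means inhibition above its plate's cutoff, the mean of tested wells on that plate plus 3 SD, cut at about 29% in these data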;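 further: 0% = Melanotan II alone and 100% = Melanotan II plus saturating MCL0020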
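Material: U2OS-MC4R stable cell line | Reagent: Melanotan II challenge after compound preincubation | Doses: One concentration, 6.5 µM nominal | Incubation: 30-min compound preincubation, 1-h Melanotan II challenge, 1-h detection, room temperature | Signal: TR-FRET cAMP assay | Replicates: One well per compound, no replicates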
ATG4B confirm – ATG4B (human) inhibition, single-dose confirmed. shares compounds with ATG4B inhibitor. ATG4B protease fluorescent substrate cleavage assay. inhibition, % at 8.33 µM. 320 tested, 92% active. AID 504757; in the data active means inhibition above about 39%
PLA2 counter – inhibits human PLA2, flagging false ATG4B inhibitors. shares compounds with ATG4B inhibitor. purified PLA2, NBD-C6-HPC fluorescence, 45 min. inhibition, % at 8.33 µM. 1,600 tested, 66% active; in the data active means inhibition above about 50%
Target sequence (P04054 whole entry, looked up): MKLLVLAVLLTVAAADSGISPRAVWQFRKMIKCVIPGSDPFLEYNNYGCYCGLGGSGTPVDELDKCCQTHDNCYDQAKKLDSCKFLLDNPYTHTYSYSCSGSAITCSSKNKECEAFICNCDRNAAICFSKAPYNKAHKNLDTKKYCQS
MC4R barr ag – human MC4R beta-arrestin agonism confirmation | shares compounds with MC4R ag barr | U2OS MC4R beta-arrestin recruitment, luminescence; scaled DMSO 0%, Melanotan II 100% | activation, % at 8.9 µM | 2,400 tested, 31% active;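 active means mean activation across replicates above the hit cutoff set in the earlier primary screen, cut at about 8% in these data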
MOR DOR agonist – activates mu-delta opioid heterodimer, MC4R agonist counter-screen; activation, % at 9.2 µM; shares compounds with MC4R ag barr; 2,400 tested, 5.8% active; U2OS PathHunter beta-arrestin, beta-gal luminescence; percent of deltorphin B response, DMSO zero;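 active means mean activation across replicates exceeds the hit threshold derived in the earlier primary screen, cut at about 18% in these data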;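 further: 100% = deltorphin B at 0.9 µM final and 0% = DMSO alone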
Rh123 counter – mitochondrial membrane potential, counter-screen; shares compounds with MPTP block; isolated mitochondria, Rhodamine 123 fluorescence; inhibition, % at 10 µM; 5,000 tested, 78% active; AID 624504; in the data active means inhibition above about 22%;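 further: 0% = DMSO vehicle and 100% = positive control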
* = called active by the depositor; nt = no result shown. Most compounds without a hit are left out; they make up all but 4.1% or so of the library.

SMILES | MPTP block | MC4R ag barr | ATG4B inhibitor | SMARCA2 act | MC4R antagonist | PLA2 counter | Rh123 counter | others
O=C(O)C1Cc2c([nH]c3ccccc23)C(c2ccc3c(c2)OCO3)N1 (stereo not given) | 0.9 | -1.2 | 1.8 | 3.9 | 0.6 | nt | nt
O=C(/C=C/Nc1ccccc1C(F)(F)F)c1ccco1 | 0.6 | -1.2 | 5.7 | 7.8 | 3.5 | nt | nt
Cc1ccc2c(c1)[nH]c1c(N3CCN(Cc4ccccc4)CC3)ncnc12 | 68.1* | 2.0 | 61.7* | -6.5 | 7.0 | 78.7* | 80.1*
O=C(Nc1ccc(OC(F)(F)F)cc1)Nc1cccc([N+](=O)[O-])c1 | 74.7* | -1.1 | 49.1* | -10.9 | -14.3 | 57.7* | 64.2*
Cc1onc(-c2ccccc2)c1CNC(=O)Nc1cccc(Cl)c1 | 77.9* | 1.8 | 46.0* | -6.0 | 8.4 | 44.5 | 85.0* | ATG4B confirm=73.2*
O=C1NC(=S)/C(=C\c2ccc(-c3ccccc3Cl)o2)S1 | 91.3* | -0.4 | 65.0* | -1.9 | 7.8 | 7.7 | 37.4*
c1ccc(CNC2CCC23CCC(c2ccccc2)CC3)cc1 (stereo not given) | nt | nt | nt | -4.5 | nt | nt | nt
C[n+]1c(-c2ccccc2)cc2c(=Cc3ccccc3)c3ccccc3n21 | -4.6 | 2.2 | 18.1 | -7.6 | -16.7 | nt | nt
CN1CCC2(CC1)N=C(c1ccc(F)cc1)C(=S)N2C(=O)c1ccc(C(C)(C)C)cc1 | -0.1 | 10.9* | 44.6* | -0.9 | 13.2 | 9.7 | nt | MC4R barr ag=5.1;MOR DOR agonist=17.6
COc1ccc(C(CCNCc2ccc(N(C)C)cc2)c2ccccc2)cc1 (stereo not given) | 6.9 | 4.9 | 5.5 | -2.5 | -2.2 | nt | nt
Cc1ccc(Cl)cc1N1CCN(C(=O)CSc2nnc3n2C(C)(C)Cc2ccccc2-3)CC1 | 94.0* | -2.6 | 44.4* | -5.7 | 8.4 | 69.0* | 90.0*
Cc1ccc(C2CC(=O)NC(SCc3ccccc3)=C2C#N)cc1 (stereo not given) | -0.3 | 0.9 | -2.7 | -2.8 | -2.0 | nt | nt
COc1ccc(-c2cc(NC=O)c3ncc(-c4cc(OC)c(OC)c(OC)c4)n3c2)cc1 | 0.9 | 1.3 | nt | 1.4 | -27.4 | nt | nt
COc1ccc(OCc2nn3c(-c4ccccc4)nnc3s2)cc1 | nt | nt | nt | -6.4 | nt | nt | nt
Cc1ccc(C(=O)NNC(=S)Nc2cccc(Cl)c2Cl)cc1[N+](=O)[O-] | 103.3* | -1.8 | 47.9* | nt | 19.4 | 33.8 | 84.9* | ATG4B confirm=78.0*
O=C(NCc1ccc(F)cc1)Nc1cccc(Cl)c1 | 84.7* | -2.2 | 67.2* | 3.6 | 3.1 | 73.4* | 92.5*
Cc1ccc(NC(=O)[C@H]2CC(=O)O[C@@H]2c2ccccc2)cc1C | nt | nt | nt | -4.2 | nt | nt | nt
COC(=O)CSc1nnc(-c2ccc(S(=O)(=O)N3CCC(C)CC3)cc2)o1 | 1.6 | -1.4 | -3.0 | -0.8 | 21.7 | nt | nt
CCCCCCCOC(=O)C[N+](C)(C)CCOC1CC2CCC1(C)C2(C)C (stereo not given) | 16.7 | 11.6* | 52.7* | -7.6 | -4.6 | 41.0 | nt | ATG4B confirm=47.8*;MC4R barr ag=17.8*;MOR DOR agonist=11.9
N#Cc1c(-c2ccccc2)nc(SCC(=O)Nc2ccccc2)[nH]c1=O | 3.1 | -1.9 | 0.3 | -0.7 | 9.8 | nt | nt
COC(=O)c1ccc(NC(=S)NC2CCc3ccccc32)cc1 (stereo not given) | 80.0* | 0.8 | 48.2* | -1.8 | -0.7 | 56.2* | 81.3*
Cn1c(NC(=O)c2ccccc2)nc(Cc2ccccc2)c1-c1ccccc1 | nt | nt | nt | -3.9 | nt | nt | nt
COc1ccc(CN(C)CC(=O)Nc2ccc(N3CCOCC3)cc2)cc1OC | -0.5 | -1.5 | -0.2 | -2.9 | 0.7 | nt | nt
Cc1ccc(NC(=O)c2noc3c2CCCCC3)cc1 | 1.8 | 1.2 | 9.3 | 2.8 | 14.2 | nt | nt
COC(=O)C1CN(CCc2ccccc2)CCS(=O)(=O)N1Cc1ccccc1F (stereo not given) | nt | nt | nt | -0.8 | nt | nt | nt
SMILES | MPTP block | MC4R ag barr | ATG4B inhibitor | SMARCA2 act | MC4R antagonist | PLA2 counter | Rh123 counter | others
CCn1c(CNC(=O)COc2ccc(C(C)C)cc2)nnc1SCC(=O)Nc1ccccc1F | -2.0 | 0.2 | -13.2 | -1.9 | -1.7 | nt | nt
CC(NC(=O)c1c(N)[nH]c(C(=O)c2ccc(Cl)cc2)c1-c1ccc(Br)cc1)c1cccc2ccccc12 (stereo not given) | nt | nt | nt | -2.3 | nt | nt | nt
CCCCN1CC(COCc2ccccc2)Oc2cccc(N3CCCCC3)c2S1(=O)=O (stereo not given) | nt | nt | nt | -2.9 | nt | nt | nt
Cc1onc(-c2ccccc2Cl)c1C(=O)NC(=S)NCC(=O)c1ccccc1 | 2.1 | 19.0* | 44.8* | -5.5 | 2.8 | 47.1 | nt | MC4R barr ag=3.6;MOR DOR agonist=4.7
Cc1c(Cl)c([N+](=O)[O-])nn1CCCC(=O)Nc1cc(Oc2ccccc2)cc([N+](=O)[O-])c1 | 85.0* | -2.7 | 88.7* | -1.1 | 14.7 | 88.0* | 83.5*
O=C(CSc1nc2ccc(Cl)cc2[nH]1)NCCc1ccc(Cl)cc1 | 68.8* | 0.8 | 45.7* | -5.0 | 11.7 | 50.1* | 59.8*
O=S(=O)(Nc1cc2nc3ccccc3nc2n1Cc1ccccc1)c1ccc(Cl)cc1 | 58.0* | 14.6* | 45.1* | -10.5 | -9.1 | 32.2 | 35.6* | MC4R barr ag=10.2*;MOR DOR agonist=10.2
FC(F)Sc1ccc(NC(=S)NCc2ccccc2)cc1 | 85.2* | 1.7 | 43.7* | -4.3 | 10.1 | 60.2* | 92.3*
O=C(OCc1ccc([N+](=O)[O-])cc1)c1cnc(Cl)c(Cl)c1 | -0.7 | -1.8 | -8.6 | -2.5 | 11.7 | nt | nt
O=C(c1cccc(I)c1)N1CCC(Oc2cccnc2)CC1 | nt | nt | nt | 0.3 | nt | nt | nt
COc1ccc(/C=C2/C(=O)N(c3nc4ccccc4s3)N=C2CSc2ccc(Cl)cc2)cc1 | 91.1* | 2.1 | 56.3* | 2.3 | 4.5 | 42.9 | 56.5*
COc1cccc(CNC(=O)[C@H]2CCCN2C(=O)[C@H]2CCCN2C(=O)c2cccs2)c1 | nt | nt | nt | -7.9 | nt | nt | nt
CC(C)(C)c1ccc(C(=O)C2CCCN(C(=O)c3ccccn3)C2)cc1 (stereo not given) | 69.6* | -3.1 | 43.1* | 0.6 | 3.3 | 42.5 | 93.0* | ATG4B confirm=80.6*
O=C(c1ccc2c(=O)n(C3CCCC3)c(=S)[nH]c2c1)N1CCc2ccccc21 | 79.6* | -1.4 | 54.0* | 1.5 | 2.9 | 76.8* | 68.6*
CC(C)CN1C(=O)[C@@]2(CC(=O)N(C)C2c2ccccc2)c2cc(-n3cc(CO)nn3)ccc21 (stereo not given in full) | nt | nt | nt | -2.8 | nt | nt | nt
COc1ccc2c(c1)[nH]c1c(N3CCN(Cc4ccc5c(c4)OCO5)CC3)ncnc12 | 88.5* | -1.0 | 44.6* | -6.6 | 5.6 | 58.1* | 90.6*
